Results: ChEMBL document CHEMBL1799968, “Dimethyl-diphenyl-propanamide derivatives as nonsteroidal dissociated glucocorticoid receptor agonists” (J Med Chem, 2010)

Tests used:
[1] = target: T1, Progesterone receptor (Homo sapiens, UniProt P06401); assay: Binding affinity to progesterone receptor by fluorescence polarization assay
T1 sequence (P06401 whole entry): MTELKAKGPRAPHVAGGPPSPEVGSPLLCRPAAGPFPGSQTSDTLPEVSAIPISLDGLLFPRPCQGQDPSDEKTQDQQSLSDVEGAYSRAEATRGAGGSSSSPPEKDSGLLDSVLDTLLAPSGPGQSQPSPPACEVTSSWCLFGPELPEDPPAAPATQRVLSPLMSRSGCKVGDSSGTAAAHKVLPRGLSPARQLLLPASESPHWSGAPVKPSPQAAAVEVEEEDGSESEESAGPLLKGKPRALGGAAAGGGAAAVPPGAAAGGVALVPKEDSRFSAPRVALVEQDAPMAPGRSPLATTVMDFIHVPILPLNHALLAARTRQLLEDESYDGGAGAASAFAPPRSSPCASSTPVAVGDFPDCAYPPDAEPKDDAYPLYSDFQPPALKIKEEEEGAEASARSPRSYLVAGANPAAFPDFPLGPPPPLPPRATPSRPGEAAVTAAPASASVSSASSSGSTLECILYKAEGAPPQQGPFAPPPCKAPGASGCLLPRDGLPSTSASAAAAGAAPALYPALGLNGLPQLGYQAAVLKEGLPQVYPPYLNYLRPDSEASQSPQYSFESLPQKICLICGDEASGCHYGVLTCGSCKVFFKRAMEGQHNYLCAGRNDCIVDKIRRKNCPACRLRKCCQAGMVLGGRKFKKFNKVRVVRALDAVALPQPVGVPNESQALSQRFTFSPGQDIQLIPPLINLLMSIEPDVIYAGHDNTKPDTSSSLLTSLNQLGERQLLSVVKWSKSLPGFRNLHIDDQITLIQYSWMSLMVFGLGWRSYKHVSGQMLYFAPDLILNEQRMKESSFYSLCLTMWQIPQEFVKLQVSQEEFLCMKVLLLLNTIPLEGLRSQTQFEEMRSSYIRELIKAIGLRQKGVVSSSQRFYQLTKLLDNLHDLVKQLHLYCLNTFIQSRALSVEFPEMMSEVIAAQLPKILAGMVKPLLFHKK
Procedure, shortened: (§1)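 Fluorescence polarization competition of test compound against a fluorescently labelled ligand for binding to full-length receptor or its ligand-binding domain.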

[2] = target: T2, Androgen receptor (Homo sapiens, UniProt P10275); assay: Binding affinity to androgen receptor by fluorescence polarization assay; procedure, shortened: as §1
T2 sequence (P10275 whole entry): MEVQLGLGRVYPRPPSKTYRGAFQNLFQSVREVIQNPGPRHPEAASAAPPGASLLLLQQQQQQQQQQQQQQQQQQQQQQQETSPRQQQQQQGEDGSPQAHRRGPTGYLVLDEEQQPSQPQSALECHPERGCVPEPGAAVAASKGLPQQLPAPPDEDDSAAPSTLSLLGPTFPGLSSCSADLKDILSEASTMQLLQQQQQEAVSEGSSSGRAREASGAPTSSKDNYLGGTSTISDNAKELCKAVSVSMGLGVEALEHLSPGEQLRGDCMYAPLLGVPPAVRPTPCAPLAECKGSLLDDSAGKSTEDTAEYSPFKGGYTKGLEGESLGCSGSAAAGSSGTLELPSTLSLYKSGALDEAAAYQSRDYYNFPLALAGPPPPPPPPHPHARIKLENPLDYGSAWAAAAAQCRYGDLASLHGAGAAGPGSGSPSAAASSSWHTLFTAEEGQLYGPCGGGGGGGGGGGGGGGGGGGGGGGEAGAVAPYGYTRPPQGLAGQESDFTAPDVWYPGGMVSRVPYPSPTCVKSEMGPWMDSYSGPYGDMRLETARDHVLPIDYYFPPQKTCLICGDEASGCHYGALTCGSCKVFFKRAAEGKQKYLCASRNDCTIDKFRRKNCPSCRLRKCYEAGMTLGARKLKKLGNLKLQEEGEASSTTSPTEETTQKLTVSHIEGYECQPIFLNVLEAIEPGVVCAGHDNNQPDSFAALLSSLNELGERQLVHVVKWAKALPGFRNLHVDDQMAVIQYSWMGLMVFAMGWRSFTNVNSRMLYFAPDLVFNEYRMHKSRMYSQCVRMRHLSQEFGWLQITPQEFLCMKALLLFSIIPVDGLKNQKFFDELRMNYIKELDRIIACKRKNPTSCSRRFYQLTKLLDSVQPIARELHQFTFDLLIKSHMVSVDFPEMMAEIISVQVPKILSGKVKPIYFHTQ

[3] = target: T3, Glucocorticoid receptor (Homo sapiens) (UniProt P04150); assay: Transrepression activity of glucocorticoid receptor in human A549 cells assessed as inhibition of IL1beta-stimulated NFkappaB-dependent E-selectin transcription by luciferase reporter gene assay relative to Dexamethasone; type: cell-based
T3 sequence (whole entry): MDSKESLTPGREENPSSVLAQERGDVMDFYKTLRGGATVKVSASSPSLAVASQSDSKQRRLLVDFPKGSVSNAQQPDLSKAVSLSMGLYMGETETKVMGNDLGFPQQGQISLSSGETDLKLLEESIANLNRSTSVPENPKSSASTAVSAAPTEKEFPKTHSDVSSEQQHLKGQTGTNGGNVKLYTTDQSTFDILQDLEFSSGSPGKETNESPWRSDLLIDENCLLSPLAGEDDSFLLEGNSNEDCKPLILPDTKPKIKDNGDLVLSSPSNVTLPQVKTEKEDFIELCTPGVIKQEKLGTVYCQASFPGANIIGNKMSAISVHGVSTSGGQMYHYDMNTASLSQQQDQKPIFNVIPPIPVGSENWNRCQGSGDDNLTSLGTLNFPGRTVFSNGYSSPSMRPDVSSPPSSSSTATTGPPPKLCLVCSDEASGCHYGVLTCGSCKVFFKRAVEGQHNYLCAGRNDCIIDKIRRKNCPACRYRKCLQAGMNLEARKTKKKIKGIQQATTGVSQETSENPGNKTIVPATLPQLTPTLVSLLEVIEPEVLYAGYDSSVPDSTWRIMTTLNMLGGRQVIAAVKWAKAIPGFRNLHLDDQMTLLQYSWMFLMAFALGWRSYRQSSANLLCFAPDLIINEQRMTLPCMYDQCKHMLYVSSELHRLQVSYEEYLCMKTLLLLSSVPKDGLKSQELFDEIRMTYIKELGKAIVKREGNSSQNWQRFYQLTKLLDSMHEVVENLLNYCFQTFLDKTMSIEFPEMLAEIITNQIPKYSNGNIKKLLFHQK

[4] = Selectivity ratio of Ki of GRapha to Ki of progesterone receptor
[5] = target: T3, Glucocorticoid receptor (Homo sapiens); assay: Transactivation activity of glucocorticoid receptor ligand binding domain expressed in human NP-1 Hela cells co-expressing GAL4 DNA binding domain by luciferase reporter gene assay relative to Dexamethasone; type: cell-based
Procedure, shortened: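 HeLa NP-1 cells stably carrying a GAL4 DBD–human GR LBD chimera with a GAL4 luciferase reporter. Agonist activity was read as increased luciferase activity.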

[6] = Selectivity ratio of Ki of GRapha to Ki of androgen receptor
[7] = target: T3, Glucocorticoid receptor (Homo sapiens); assay: Transrepression activity of glucocorticoid receptor in human A549 cells expressing AP-1 assessed as inhibition of PMA-induced AP-1 activity by luciferase reporter gene assay relative to Dexamethasone; type: cell-based
Procedure, shortened: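 Human A549 lung epithelial cells stably transfected with a 5×AP-1 response element luciferase reporter. AP-1 was induced with PMA (15 ng/mL), and inhibition was read as decreased luciferase.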

Row | Ki [1] [µM] | Ki [2] [µM] | Efficacy [3] [%] | Ratio Ki [4] | Efficacy [5] [%] | Ratio Ki [6] | Efficacy [7] [%] | Compound
1 | 0.031 | 0.37 | 71 | 66 | 48 | > 870 | 83 | CC(C)(C(=O)Nc1nccs1)[C@@H](c1ccccc1)c1ccc(O)c(Br)c1
2 | 0.053 | 0.696 | 62 | 66 | 46 | > 870 | 82 | CC(C)(C(=O)Nc1nncs1)[C@H]1c2ccccc2Oc2cc(O)ccc21
3 | 0.273 | 1.06 | 52 | 227 | 21 | > 870 | 63 | CC(C)(C(=O)Nc1nccs1)[C@@H](c1ccccc1)c1ccc(O)cc1
4 | 0.022 | 2.34 | 68 | 73 | 30 | > 870 | 81 | CC(C)(C(=O)Nc1nccs1)[C@H]1c2ccccc2Oc2cc(O)ccc21
5 | 0.053 | 1.03 | 68 | 66 | 61 | > 870 | 79 | CC(C)(C(=O)Nc1nccs1)[C@@H](c1ccccc1)c1ccc(O)c(F)c1
